In ChEMBL document CHEMBL2380206, “Discovery of potent, selective chymase inhibitors via fragment linking strategies” (J Med Chem, 2013):

Tests used:
Chymase = molecular target: T1, Chymase (Homo sapiens, UniProt P23946); assay: Inhibition of recombinant human chymase using bis(succinoyl-L-alanyl-L-prolyl-L-phenylalanylamide) as substrate after 1 hr by fluorescence assay
T1 sequence (P23946 whole entry): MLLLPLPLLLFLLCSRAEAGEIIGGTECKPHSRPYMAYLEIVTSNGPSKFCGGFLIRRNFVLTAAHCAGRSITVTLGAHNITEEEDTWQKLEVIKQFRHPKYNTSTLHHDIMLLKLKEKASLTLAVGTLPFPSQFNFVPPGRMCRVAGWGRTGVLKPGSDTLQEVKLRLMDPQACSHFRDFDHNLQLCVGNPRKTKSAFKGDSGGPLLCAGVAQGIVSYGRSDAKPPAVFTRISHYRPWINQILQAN

Cathepsin G = molecular target: T2, Cathepsin G (Homo sapiens, UniProt P08311); assay: Inhibition of human cathepsin G using bis(succinoyl-L-alanyl-L-prolyl-L-phenylalanylamide) as substrate after 1 hr by fluorescence assay
T2 sequence (P08311 whole entry): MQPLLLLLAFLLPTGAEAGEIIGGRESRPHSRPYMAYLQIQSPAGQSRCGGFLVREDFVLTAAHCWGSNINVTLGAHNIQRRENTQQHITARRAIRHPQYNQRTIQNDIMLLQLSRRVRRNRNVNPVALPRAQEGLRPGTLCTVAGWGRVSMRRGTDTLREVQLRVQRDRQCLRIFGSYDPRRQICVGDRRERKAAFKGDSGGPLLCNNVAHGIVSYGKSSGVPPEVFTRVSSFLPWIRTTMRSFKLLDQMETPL

Homo sapiens = species: Homo sapiens; assay: Selectivity ratio of IC50 for human cathepsin G to IC50 for recombinant human chymase
Outline: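 Both IC50s from the same fluorogenic rhodamine 110 bis(Suc-Ala-Ala-Pro-Phe-amide) assay, 1 h at 28 °C/80% humidity, ex 485 / em 530 nm, with 0.01% CHAPS, 100 μM TCEP and 1% DMSO. Chymase: 500 pM recombinant human enzyme, 100 nM substrate, 20 mM Tris-HCl pH 8.0, 50 mM NaCl. Cathepsin G: 4 nM enzyme, 300 nM substrate, PBS plus 10 mM HEPES pH 7.4.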

Liver microsomes = assay: Metabolic stability in human liver microsomes assessed as GSH adduct formation incubated for 3 min prior to NADPH addition measured after 2 hrs by mass spectrometric analysis

Row | IC50 (Chymase) | IC50 (Cathepsin G) | SMILES | further results
1 | > 1000 µM |  | O=C1Cc2ccccc2N1 [OXINDOLE] | 
2 |  | > 10 µM | CCCC(CC(=O)O)n1c(=O)n(Cc2cccc3c2CC(=O)N3)c2ccccc21 (stereo not given) | 
3 | > 1000 µM |  | O=C1Cc2cc(Cl)ccc2N1 | 
4 | > 1000 µM |  | O=C1Cc2c(Cl)cccc2N1 | 
5 |  | 0.052 µM | Cc1cccc2scc(Cn3c(SCCCC(=O)O)nc4ccccc43)c12 | Ratio IC50 (Homo sapiens): 10
6 |  | > 10 µM | O=C(O)CCn1c(=O)n(Cc2cc(Cl)cc3c2CC(=O)N3)c2ccccc21 | 
7 | > 1000 µM |  | O=C1NCc2ccc(Cl)cc21 | 
8 | 570 µM |  | O=C1Cc2ccc(Br)cc2N1 | 
9 |  | > 10 µM | O=C(O)CCn1c(=O)n(Cc2cc(Br)cc3c2CC(=O)N3)c2ccccc21 | 
10 |  | > 10 µM | CCCC(Cn1c(=O)n(Cc2cc(Br)cc3c2CC(=O)N3)c2ccccc21)C(=O)O (stereo not given) | 
11 |  | 1.4 µM | Cc1cccc2scc(Cn3c(=O)n(CCCC(=O)O)c4ccccc43)c12 | 
12 |  | 5.4 µM | CCCC(CC(=O)O)n1c(=O)n(Cc2cc(Br)cc3c2CC(=O)N3)c2ccccc21 (stereo not given) | 
13 | > 1000 µM |  | CN1C(=O)Cc2ccc(Cl)cc21 | 
14 | > 1000 µM |  | O=C1Cc2cccc(Cl)c2N1 | 
15 |  | > 10 µM | CCCC(CC(=O)O)n1c(=O)n(Cc2cc(Cl)cc3c2CC(=O)N3)c2ccccc21 (stereo not given) | Stability (Liver microsomes): Stable
16 |  | > 1000 µM | O=C1Cc2ccc(Cl)cc2N1 | 
17 |  | > 10 µM | CCCC(Cn1c(=O)n(Cc2cc(Br)cc3[nH]c(=O)sc23)c2ccccc21)C(=O)O (stereo not given) | 
18 |  | 3.8 µM | O=C(O)CCCSc1nc2ccccc2n1Cc1cc(Cl)cc2c1CC(=O)N2 | 
